Where a SMILES comes first, the peptide text is derived from it.
Molecular target: Furin (Homo sapiens, UniProt P09958)
Assay: Inhibition of recombinant soluble human furin using pyroGlu-Arg-Thr-Lys-Arg-methyl-coumaryl-7-amide as substrate measured after 1 hr
Outline: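 Soluble human recombinant furin was tested in a competitive kinetic assay. Ki is reported as the mean ± SD of at least two independent experiments.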

Furin, sequence (P09958 whole entry): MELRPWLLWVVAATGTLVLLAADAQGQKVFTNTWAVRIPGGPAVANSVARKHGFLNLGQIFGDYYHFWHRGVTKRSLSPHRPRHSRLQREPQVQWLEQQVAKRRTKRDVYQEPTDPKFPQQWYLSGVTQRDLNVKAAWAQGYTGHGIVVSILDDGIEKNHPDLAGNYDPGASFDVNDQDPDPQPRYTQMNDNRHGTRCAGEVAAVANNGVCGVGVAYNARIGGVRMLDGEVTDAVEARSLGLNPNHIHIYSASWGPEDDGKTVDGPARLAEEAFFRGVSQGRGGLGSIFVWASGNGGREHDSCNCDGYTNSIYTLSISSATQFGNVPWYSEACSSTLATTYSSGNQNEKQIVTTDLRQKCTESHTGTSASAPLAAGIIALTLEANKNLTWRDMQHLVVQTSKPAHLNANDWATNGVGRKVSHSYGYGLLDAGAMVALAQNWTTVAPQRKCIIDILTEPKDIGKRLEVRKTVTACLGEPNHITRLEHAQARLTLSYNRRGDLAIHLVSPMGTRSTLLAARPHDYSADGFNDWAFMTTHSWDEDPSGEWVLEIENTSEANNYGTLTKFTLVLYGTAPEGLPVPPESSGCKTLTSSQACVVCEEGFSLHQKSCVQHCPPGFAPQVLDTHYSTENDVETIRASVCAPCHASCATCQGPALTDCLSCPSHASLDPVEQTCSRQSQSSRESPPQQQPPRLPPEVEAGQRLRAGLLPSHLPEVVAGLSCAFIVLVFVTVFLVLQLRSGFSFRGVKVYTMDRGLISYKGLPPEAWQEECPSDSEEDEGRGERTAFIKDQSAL

SMILES	Ki [µM]
CC(=O)N[C@@H](CCCNC(=N)N)C(=O)N[C@@H](CC(=O)O)C(=O)N[C@@H](CCCNC(=N)N)C(=O)N[C@@H](CCCNC(=N)N)C(=O)N[C@@H](CCCNC(=N)N)C(=O)N[C@@H](CCCCN)C(=O)N[C@@H](CCCCN)C(=O)N[C@@H](CCCNC(=N)N)C(=O)N[C@H](C(N)=O)[C@@H](C)O	0.033
CC(=O)NCC(=O)N[C@@H](C)C(=O)N[C@@H](CCCNC(=N)N)C(=O)N[C@@H](CCCNC(=N)N)C(=O)N[C@@H](CCCNC(=N)N)C(=O)N[C@@H](CCCCN)C(=O)N[C@@H](CCCCN)C(=O)N[C@@H](CCCNC(=N)N)C(=O)N[C@H](C(N)=O)[C@@H](C)O	0.011
CC(=O)N[C@@H](CCCNC(=N)N)C(=O)N[C@@H](C)C(=O)N1CCC[C@H]1C(=O)N[C@@H](CCCNC(=N)N)C(=O)N[C@@H](CCCNC(=N)N)C(=O)N[C@@H](CCCCN)C(=O)N[C@@H](CCCCN)C(=O)N[C@@H](CCCNC(=N)N)C(=O)N[C@H](C(N)=O)[C@@H](C)O	0.021
CC[C@H](NC(=O)[C@H](CCCNC(=N)N)NC(=O)[C@H](C)NC(=O)[C@@H](CO)NC(C)=O)C(=O)N[C@@H](CCCNC(=N)N)C(=O)N[C@@H](CCCCN)C(=O)N[C@@H](CCCCN)C(=O)N[C@@H](CCCNC(=N)N)C(=O)N[C@H](C(N)=O)[C@@H](C)O	0.015
CC(=O)N[C@@H](CCC(=O)O)C(=O)N[C@@H](C)C(=O)N[C@@H](CCCNC(=N)N)C(=O)N[C@@H](CCCNC(=N)N)C(=O)N[C@@H](CCCNC(=N)N)C(=O)N[C@@H](CCCCN)C(=O)N[C@@H](CCCCN)C(=O)N[C@@H](CCCNC(=N)N)C(=O)N[C@H](C(N)=O)[C@@H](C)O	0.011
CC(=O)N[C@@H](CCCNC(=N)N)C(=O)N[C@H](C(=O)N[C@@H](CCCNC(=N)N)C(=O)N[C@@H](CCCNC(=N)N)C(=O)N[C@@H](CCCNC(=N)N)C(=O)N[C@@H](CCCCN)C(=O)N[C@@H](CCCCN)C(=O)N[C@@H](CCCNC(=N)N)C(=O)N[C@H](C(N)=O)[C@@H](C)O)C(C)C	0.016
CC(=O)N[C@@H](CCCNC(=N)N)C(=O)N[C@@H](C)C(=O)N[C@H](C(=O)N[C@@H](CCCNC(=N)N)C(=O)N[C@@H](CCCNC(=N)N)C(=O)N[C@@H](CCCCN)C(=O)N[C@@H](CCCCN)C(=O)N[C@@H](CCCNC(=N)N)C(=O)N[C@H](C(N)=O)[C@@H](C)O)[C@@H](C)O	0.028
CC(=O)N[C@@H](CCCNC(=N)N)C(=O)N[C@@H](C)C(=O)N[C@@H](CCCNC(=N)N)C(=O)N[C@@H](CCC(N)=O)C(=O)N[C@@H](CCCNC(=N)N)C(=O)N[C@@H](CCCCN)C(=O)N[C@@H](CCCCN)C(=O)N[C@@H](CCCNC(=N)N)C(=O)N[C@H](C(N)=O)[C@@H](C)O	0.019
CC(=O)N[C@@H](CCCNC(=N)N)C(=O)NCC(=O)N[C@@H](CCCNC(=N)N)C(=O)N[C@@H](CCCNC(=N)N)C(=O)N[C@@H](CCCNC(=N)N)C(=O)N[C@@H](CCCCN)C(=O)N[C@@H](CCCCN)C(=O)N[C@@H](CCCNC(=N)N)C(=O)N[C@H](C(N)=O)[C@@H](C)O	0.017
CC(=O)N[C@@H](CCCNC(=N)N)C(=O)N[C@@H](C)C(=O)N[C@@H](CC(=O)O)C(=O)N[C@@H](CCCNC(=N)N)C(=O)N[C@@H](CCCNC(=N)N)C(=O)N[C@@H](CCCCN)C(=O)N[C@@H](CCCCN)C(=O)N[C@@H](CCCNC(=N)N)C(=O)N[C@H](C(N)=O)[C@@H](C)O	0.27
CC(=O)N[C@@H](CCCNC(=N)N)C(=O)N[C@@H](C)C(=O)N[C@@H](CCCNC(=N)N)C(=O)N[C@@H](CC(=O)O)C(=O)N[C@@H](CCCNC(=N)N)C(=O)N[C@@H](CCCCN)C(=O)N[C@@H](CCCCN)C(=O)N[C@@H](CCCNC(=N)N)C(=O)N[C@H](C(N)=O)[C@@H](C)O	0.13
CSCC[C@H](NC(=O)[C@H](C)NC(=O)[C@H](CCCNC(=N)N)NC(C)=O)C(=O)N[C@@H](CCCNC(=N)N)C(=O)N[C@@H](CCCNC(=N)N)C(=O)N[C@@H](CCCCN)C(=O)N[C@@H](CCCCN)C(=O)N[C@@H](CCCNC(=N)N)C(=O)N[C@H](C(N)=O)[C@@H](C)O	0.031
CC(=O)N[C@@H](CCCNC(=N)N)C(=O)N[C@@H](C)C(=O)N[C@@H](CCC(N)=O)C(=O)N[C@@H](CCCNC(=N)N)C(=O)N[C@@H](CCCNC(=N)N)C(=O)N[C@@H](CCCCN)C(=O)N[C@@H](CCCCN)C(=O)N[C@@H](CCCNC(=N)N)C(=O)N[C@H](C(N)=O)[C@@H](C)O	0.02
CC(=O)N[C@@H](CCCNC(=N)N)C(=O)N[C@@H](C)C(=O)N[C@@H](CC(C)C)C(=O)N[C@@H](CCCNC(=N)N)C(=O)N[C@@H](CCCNC(=N)N)C(=O)N[C@@H](CCCCN)C(=O)N[C@@H](CCCCN)C(=O)N[C@@H](CCCNC(=N)N)C(=O)N[C@H](C(N)=O)[C@@H](C)O	0.014
CC[C@H](C)[C@@H](NC(=O)[C@H](CCCNC(=N)N)NC(=O)[C@H](C)NC(=O)[C@H](CCCNC(=N)N)NC(C)=O)C(=O)N[C@@H](CCCNC(=N)N)C(=O)N[C@@H](CCCCN)C(=O)N[C@@H](CCCCN)C(=O)N[C@@H](CCCNC(=N)N)C(=O)N[C@H](C(N)=O)[C@@H](C)O	0.24
CC(=O)N[C@@H](CCCNC(=N)N)C(=O)N[C@@H](C)C(=O)N[C@@H](C)C(=O)N[C@@H](CCCNC(=N)N)C(=O)N[C@@H](CCCNC(=N)N)C(=O)N[C@@H](CCCCN)C(=O)N[C@@H](CCCCN)C(=O)N[C@@H](CCCNC(=N)N)C(=O)N[C@H](C(N)=O)[C@@H](C)O	0.023

SMILES	Ki [µM]
CC[C@H](NC(=O)[C@H](CCCNC(=N)N)NC(=O)[C@H](C)NC(=O)[C@@H]1CCCN1C(C)=O)C(=O)N[C@@H](CCCNC(=N)N)C(=O)N[C@@H](CCCCN)C(=O)N[C@@H](CCCCN)C(=O)N[C@@H](CCCNC(=N)N)C(=O)N[C@H](C(N)=O)[C@@H](C)O	0.01
CC(=O)N[C@@H](CCCNC(=N)N)C(=O)N[C@H](C(=O)N[C@@H](CCCNC(=N)N)C(=O)N[C@@H](CCCNC(=N)N)C(=O)N[C@@H](CCCNC(=N)N)C(=O)N[C@@H](CCCCN)C(=O)N[C@@H](CCCCN)C(=O)N[C@@H](CCCNC(=N)N)C(=O)N[C@H](C(N)=O)[C@@H](C)O)[C@@H](C)O	0.016
CC(=O)N[C@@H](CCCNC(=N)N)C(=O)N[C@@H](CO)C(=O)N[C@@H](CCCNC(=N)N)C(=O)N[C@@H](CCCNC(=N)N)C(=O)N[C@@H](CCCNC(=N)N)C(=O)N[C@@H](CCCCN)C(=O)N[C@@H](CCCCN)C(=O)N[C@@H](CCCNC(=N)N)C(=O)N[C@H](C(N)=O)[C@@H](C)O	0.015
CC[C@H](C)[C@H](NC(=O)[C@H](CCCNC(=N)N)NC(C)=O)C(=O)N[C@@H](CCCNC(=N)N)C(=O)N[C@@H](CCCNC(=N)N)C(=O)N[C@@H](CCCNC(=N)N)C(=O)N[C@@H](CCCCN)C(=O)N[C@@H](CCCCN)C(=O)N[C@@H](CCCNC(=N)N)C(=O)N[C@H](C(N)=O)[C@@H](C)O	0.02
CC(=O)N[C@@H](C)C(=O)N[C@H](C(=O)N[C@@H](CCCNC(=N)N)C(=O)N[C@@H](CCCNC(=N)N)C(=O)N[C@@H](CCCNC(=N)N)C(=O)N[C@@H](CCCCN)C(=O)N[C@@H](CCCCN)C(=O)N[C@@H](CCCNC(=N)N)C(=O)N[C@H](C(N)=O)[C@@H](C)O)C(C)C (Ac-AVRRRKKRT-NH2)	0.01
CC(=O)N[C@@H](CCCNC(=N)N)C(=O)N[C@@H](C)C(=O)N[C@@H](CCCNC(=N)N)C(=O)N[C@@H](Cc1c[nH]cn1)C(=O)N[C@@H](CCCNC(=N)N)C(=O)N[C@@H](CCCCN)C(=O)N[C@@H](CCCCN)C(=O)N[C@@H](CCCNC(=N)N)C(=O)N[C@H](C(N)=O)[C@@H](C)O	0.022
CC(=O)N[C@@H](CCCNC(=N)N)C(=O)N[C@@H](CC(N)=O)C(=O)N[C@@H](CCCNC(=N)N)C(=O)N[C@@H](CCCNC(=N)N)C(=O)N[C@@H](CCCNC(=N)N)C(=O)N[C@@H](CCCCN)C(=O)N[C@@H](CCCCN)C(=O)N[C@@H](CCCNC(=N)N)C(=O)N[C@H](C(N)=O)[C@@H](C)O	0.02
CCCC[C@H](NC(=O)[C@H](CCCNC(=N)N)NC(=O)[C@H](C)NC(=O)[C@H](CCCNC(=N)N)NC(C)=O)C(=O)N[C@@H](CCCNC(=N)N)C(=O)N[C@@H](CCCCN)C(=O)N[C@@H](CCCCN)C(=O)N[C@@H](CCCNC(=N)N)C(=O)N[C@H](C(N)=O)[C@@H](C)O	0.019
CSCC[C@H](NC(=O)[C@H](CCCNC(=N)N)NC(=O)[C@H](C)NC(=O)[C@H](CCCNC(=N)N)NC(C)=O)C(=O)N[C@@H](CCCNC(=N)N)C(=O)N[C@@H](CCCCN)C(=O)N[C@@H](CCCCN)C(=O)N[C@@H](CCCNC(=N)N)C(=O)N[C@H](C(N)=O)[C@@H](C)O	0.016
CC[C@H](C)[C@H](NC(=O)[C@H](C)NC(=O)[C@H](CCCNC(=N)N)NC(C)=O)C(=O)N[C@@H](CCCNC(=N)N)C(=O)N[C@@H](CCCNC(=N)N)C(=O)N[C@@H](CCCCN)C(=O)N[C@@H](CCCCN)C(=O)N[C@@H](CCCNC(=N)N)C(=O)N[C@H](C(N)=O)[C@@H](C)O	0.026
CC[C@H](C)[C@H](NC(=O)[C@H](CCCNC(=N)N)NC(=O)[C@H](C)NC(=O)[C@H](CCC(=O)O)NC(C)=O)C(=O)N[C@@H](CCCNC(=N)N)C(=O)N[C@@H](CCCCN)C(=O)N[C@@H](CCCCN)C(=O)N[C@@H](CCCNC(=N)N)C(=O)N[C@H](C(N)=O)[C@@H](C)O (Ac-EARIRKKRT-NH2)	0.012
CSCC[C@H](NC(=O)[C@H](CCCNC(=N)N)NC(C)=O)C(=O)N[C@@H](CCCNC(=N)N)C(=O)N[C@@H](CCCNC(=N)N)C(=O)N[C@@H](CCCNC(=N)N)C(=O)N[C@@H](CCCCN)C(=O)N[C@@H](CCCCN)C(=O)N[C@@H](CCCNC(=N)N)C(=O)N[C@H](C(N)=O)[C@@H](C)O	0.038
CC(=O)N[C@@H](CCC(N)=O)C(=O)N[C@@H](C)C(=O)N[C@@H](CCCNC(=N)N)C(=O)N[C@@H](CCCNC(=N)N)C(=O)N[C@@H](CCCNC(=N)N)C(=O)N[C@@H](CCCCN)C(=O)N[C@@H](CCCCN)C(=O)N[C@@H](CCCNC(=N)N)C(=O)N[C@H](C(N)=O)[C@@H](C)O	0.01
CC[C@H](C)[C@H](NC(=O)[C@H](CCCNC(=N)N)NC(=O)[C@H](C)NC(=O)[C@@H](NC(C)=O)[C@@H](C)O)C(=O)N[C@@H](CCCNC(=N)N)C(=O)N[C@@H](CCCCN)C(=O)N[C@@H](CCCCN)C(=O)N[C@@H](CCCNC(=N)N)C(=O)N[C@H](C(N)=O)[C@@H](C)O (Ac-TARIRKKRT-NH2)	0.011
CC(=O)N[C@@H](CCCNC(=N)N)C(=O)N[C@@H](C)C(=O)NCC(=O)N[C@@H](CCCNC(=N)N)C(=O)N[C@@H](CCCNC(=N)N)C(=O)N[C@@H](CCCCN)C(=O)N[C@@H](CCCCN)C(=O)N[C@@H](CCCNC(=N)N)C(=O)N[C@H](C(N)=O)[C@@H](C)O	0.035

Reference: ChEMBL document CHEMBL4680371, “Design and Structure-Activity Relationship of a Potent Furin Inhibitor Derived from Influenza Hemagglutinin” (ACS Med Chem Lett, 2021)
